OX1R antag-1 = antagonists of human orexin 1 receptor (OX1R); Orexin/Hypocretin receptor type 1 (Homo sapiens), O43613; OX1R-expressing cells, FRET antagonist read-out; inhibition, % at 6.6 µM; 1.8% of 330,000 active; AID 485270, 2010; in the data active = inhibition mostly above about 38%, no sharp cut-off; inactive = mostly below about 40%;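 note: 0% = agonist challenge alone and 100% = reference antagonist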
Target sequence (O43613 whole entry, looked up): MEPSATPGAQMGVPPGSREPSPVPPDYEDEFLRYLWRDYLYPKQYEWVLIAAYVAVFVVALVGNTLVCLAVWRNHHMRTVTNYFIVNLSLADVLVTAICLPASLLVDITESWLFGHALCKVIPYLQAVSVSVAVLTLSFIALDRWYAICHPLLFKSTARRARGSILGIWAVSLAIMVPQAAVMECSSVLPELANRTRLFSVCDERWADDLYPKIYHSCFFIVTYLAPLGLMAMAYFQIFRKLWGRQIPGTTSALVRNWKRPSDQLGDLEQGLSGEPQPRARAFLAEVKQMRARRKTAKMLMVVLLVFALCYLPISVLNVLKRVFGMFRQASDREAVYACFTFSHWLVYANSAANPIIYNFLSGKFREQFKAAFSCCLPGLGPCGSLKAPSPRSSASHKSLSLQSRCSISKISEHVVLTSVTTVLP
CHO-K1 Ca ag = counter-screen for M1 agonists: effect in parental CHO-K1 cells; Fluo-8 calcium fluorescence; scaled to maximal ATP response, vehicle zero; activation, % at 3 µM; 0.48% of 360,000 active; AID 602248, 2012; in the data active = activation above about 15%;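 note: untransfected CHO-K1 host cells lacking M1 receptor as counterscreen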
OX1R antag-2 = OX1R (HCRTR1) antagonists, primary screen, fluorescence, CHO/OX1R cells, Fluo-8 calcium, orexin A; AID 434989, 2010; 0.43% of 330,000 active; Orexin/Hypocretin receptor type 1 (Homo sapiens), O43613; inhibition, % at 5 µM; Fluo-8 calcium fluorescence;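 active = inhibition above its plate's threshold, mean inhibition of all tested compounds on the plate plus 3 SD, cut at about 37% in these data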;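 note: 0% = orexin A challenge wells and 100% = SB-334867-A antagonist wells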
M1 PAM parental = nonselective calcium activators in parental CHO-K1 cells, primary screen, counter-screen for M1 PAM project, cell-based, Fluo-8 calcium fluorescence, full deck, 1536-well; 0.02% of 360,000 active; ATP EC20; 0% at ATP EC20, 100% at ATP max; activation, % at 3 µM;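 active = activation above the run cutoff, the mean activation of all test compounds plus 3 SD, cut at about 40% in these data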;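 note: peak over basal fluorescence ratio in a 140 s read after ATP addition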
CHO parental Ca = ATP-evoked calcium signal inhibitors, parental CHO, primary screen, counter-screen for OX1R antagonist project, cell-based, fluorescence, Fluo-8 calcium dye; 0.63% of 330,000 active; parental CHO-K1, ATP-induced calcium, Fluo-8 fluorescence; AID 463079, 2010; inhibition, % at 5.6 µM;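 active = inhibition above that plate's mean sample inhibition plus 3 SD, cut at about 26% in these data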;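 note: 0% = ATP-challenged DMSO wells and 100% = DMSO wells without ATP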
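Material – parental CHO cells · Reagent – ATP stimulus · Compound – single nominal dose of 5.6 µM per compound · Detection – Fluo-8 fluorescence · Read-out basis – percent inhibition of calcium signal · Controls – ATP-challenged DMSO wells low, unchallenged DMSO wells high · Repeats – no replicates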
CHO-K1 Ca antag = nonselective inhibitor or artifact in parental CHO-K1 cells | ATP-induced calcium, Fluo-8 fluorescence | inhibition, % at 3 µM | 0.6% of 360,000 active | AID 602250;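 active = inhibition above a per-plate cutoff, the plate's mean sample inhibition plus 3 SD, cut at about 24% in these data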;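 note: 0% = DMSO plus EC80 ATP and 100% = DMSO alone without ATP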
OX1R HTRF conf = OX1R (HCRTR1) antagonists, confirmation, cell-based, HTRF | OX1R-expressing cells, HTRF antagonist assay | shares compounds with OX1R antag-1 | 49% of 1,800 active | inhibition, % at 6.6 µM | AID 492964, 2010; in the data active = inhibition above about 55%;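 note: CHO cells expressing OX1R stimulated with orexin A at about EC80; 0% = agonist challenge alone and 100% = reference antagonist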
CHO-K1 HTRF = signal inhibition in parental CHO-K1 cells, counter-screen for OX1R antagonist project, cell-based, HTRF | shares compounds with OX1R antag-1 | HTRF counterscreen | inhibition, % at 6.6 µM | 48% of 1,800 active; in the data active = inhibition above about 17%;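 note: 0% = agonist challenge with vehicle and 100% = vehicle alone without agonist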
* hit, by the source's call; x = not tested or not shown. Only some compounds are listed: those with a hit (about 2.9% of all), similar ones and a draw of the others.

SMILES | OX1R antag-1 | CHO-K1 Ca ag | OX1R antag-2 | M1 PAM parental | CHO parental Ca | CHO-K1 Ca antag | OX1R HTRF conf | CHO-K1 HTRF
CCN(C(=O)COC(=O)/C=C/c1cnc2ccccc2n1)C1CCS(=O)(=O)C1 (stereo not drawn) | 82* | 3 | -11 | -16 | -5 | -3 | 39 | 46*
Cc1c(=O)n(OCc2ccc(Cl)cc2)c2ccccc2[n+]1[O-] | 21 | 0 | -24 | -13 | -5 | 18 | x | x
Cc1cccc(C(=O)Nc2cccc3cccnc23)c1 | x | 0 | x | 9 | x | -15 | x | x
CCn1c(SCc2cccc(OC)c2)nc2ccccc2c1=O | 23 | 0 | -5 | 2 | -25 | -24 | x | x
COCC(C)N1CCC(Oc2cccc(C(=O)NCCc3ccccc3)c2)CC1 (stereo not drawn) | 9 | 0 | -10 | 0 | -19 | -4 | x | x
CCN(CC)CCCNC(=S)N(Cc1cccnc1)Cc1cc2cc(C)ccc2[nH]c1=O | 0 | 1 | -8 | 14 | 1 | -1 | x | x
CC1CCN(C(=O)c2[nH]cnc2C(=O)Nc2ccccc2)CC1 | 6 | 0 | 16 | 12 | -9 | -13 | x | x
Cc1cccn2c(=O)c3cc(C#N)c(=N)n(CCCN4CCOCC4)c3nc12 | 144* | 0 | -67 | 14 | -16 | 2 | 40 | 64*
Cc1ccc(N2C(=O)c3ccc(C(=O)NCCN4CCOCC4)cc3C2=O)cc1 | 82* | 0 | -12 | 17 | -6 | 0 | 51 | 44*
Cc1ccc2nc3c(cc(C(=O)NCC4CCCO4)c(=N)n3CC3CCCO3)c(=O)n2c1 (stereo not drawn) | 140* | 0 | -14 | 6 | -10 | -7 | 49 | 72*
O=C(Nc1ccccn1)c1cc2cc([N+](=O)[O-])ccc2s1 | 20 | 1 | -21 | -11 | 10 | 13 | x | x
CCS(=O)(=O)n1nc(-c2ccccc2)cc1N | 27 | 0 | -10 | 9 | 6 | 1 | x | x
COc1ccc(C(=O)Oc2cccc(Nc3ncnc4ccccc34)c2)cc1OC | 84* | 10 | 14 | -4 | 3 | 6 | 50 | 11
CCOC(=O)N1CCN(C2=C(NS(=O)(=O)c3ccc(C)cc3)C(=O)c3ccccc3C2=O)CC1 | 83* | 0 | -28 | 13 | -23 | -6 | 58* | 91*
O=C(NCc1ccccc1)C1CCCN(S(=O)(=O)c2cccc3nonc23)C1 (stereo not drawn) | 55 | 4 | -30 | -3 | -10 | 6 | x | x
Cc1cccc(CNC(=O)C2CCC(=O)N(CC3CCCCC3)C2)c1 (stereo not drawn) | x | 0 | x | 7 | x | -12 | x | x
COc1ccc(-c2cc(=O)c3ccccc3s2)cc1 | 83* | 3 | -12 | 14 | -20 | -17 | 85* | 4
COc1cc2c(cc1OC)C(C)N(S(=O)(=O)c1ccc(Cl)nc1)CC2 (stereo not drawn) | 7 | 0 | -9 | -8 | -5 | 4 | x | x
Cc1ccc(-c2nc3cc(Cl)ccc3o2)cc1 | 12 | 0 | -10 | 13 | -3 | -2 | x | x
O=C(CN1C(=O)c2ccc(Br)cc2C1=O)NCC1CCCO1 (stereo not drawn) | 31 | 0 | -11 | 18 | -8 | -7 | x | x
O=C(COC(=O)COc1ccccc1)Nc1cccc([N+](=O)[O-])c1 | 25 | 1 | -9 | -10 | -2 | 11 | x | x
O=C(CSc1nc(O)cc(=O)n1C1CCCC1)Nc1cccc(Cl)c1Cl | 9 | 0 | 3 | 12 | -5 | -20 | x | x
COc1ccccc1C(=O)NNC(=O)c1nn(Cc2ccccc2)c(=O)c2ccccc12 | 30 | 1 | -33 | 8 | -17 | -9 | x | x
O=C(NCC(c1cccs1)N1CCOCC1)c1cc([N+](=O)[O-])cc([N+](=O)[O-])c1 (stereo not drawn) | 112* | 0 | -9 | -8 | -6 | 11 | 39 | 58*
